The text below walks through data of ChEMBL document CHEMBL1156325, “Novel acyl coenzyme A (CoA): diacylglycerol acyltransferase-1 inhibitors: synthesis and biological activities of diacylethylenediamine derivatives” (Bioorg Med Chem, 2010).

As usually defined, the IC50 is the concentration needed to halve the response being measured. Usually solubility stands for the concentration that dissolves in the medium under given conditions.

For series [1], the target named is T1, Diacylglycerol O-acyltransferase 1 (Homo sapiens, UniProt O75907).
T1 sequence (O75907 whole entry): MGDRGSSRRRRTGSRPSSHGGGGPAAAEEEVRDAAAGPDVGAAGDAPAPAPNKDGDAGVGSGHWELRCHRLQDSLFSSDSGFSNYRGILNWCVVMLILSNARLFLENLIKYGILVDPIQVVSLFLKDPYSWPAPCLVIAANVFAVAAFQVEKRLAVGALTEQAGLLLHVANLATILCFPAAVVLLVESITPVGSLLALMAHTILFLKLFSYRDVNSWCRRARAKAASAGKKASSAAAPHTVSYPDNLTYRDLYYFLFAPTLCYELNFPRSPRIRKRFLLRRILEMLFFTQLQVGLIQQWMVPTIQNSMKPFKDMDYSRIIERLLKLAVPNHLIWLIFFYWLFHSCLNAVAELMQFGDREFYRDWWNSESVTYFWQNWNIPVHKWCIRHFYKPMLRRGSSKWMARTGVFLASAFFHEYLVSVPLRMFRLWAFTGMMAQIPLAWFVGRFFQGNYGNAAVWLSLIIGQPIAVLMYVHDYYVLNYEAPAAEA
As to the kind of experiment: Inhibition of human DGAT1 expressed in baculovirus infected Sf9 cells using [14C]oleoyl-CoA after 15 mins by TLC analysis.

Series [2] concerns the target T2, Diacylglycerol O-acyltransferase 1 (Mus musculus, UniProt Q9Z2A7).
T2 sequence (Q9Z2A7 whole entry): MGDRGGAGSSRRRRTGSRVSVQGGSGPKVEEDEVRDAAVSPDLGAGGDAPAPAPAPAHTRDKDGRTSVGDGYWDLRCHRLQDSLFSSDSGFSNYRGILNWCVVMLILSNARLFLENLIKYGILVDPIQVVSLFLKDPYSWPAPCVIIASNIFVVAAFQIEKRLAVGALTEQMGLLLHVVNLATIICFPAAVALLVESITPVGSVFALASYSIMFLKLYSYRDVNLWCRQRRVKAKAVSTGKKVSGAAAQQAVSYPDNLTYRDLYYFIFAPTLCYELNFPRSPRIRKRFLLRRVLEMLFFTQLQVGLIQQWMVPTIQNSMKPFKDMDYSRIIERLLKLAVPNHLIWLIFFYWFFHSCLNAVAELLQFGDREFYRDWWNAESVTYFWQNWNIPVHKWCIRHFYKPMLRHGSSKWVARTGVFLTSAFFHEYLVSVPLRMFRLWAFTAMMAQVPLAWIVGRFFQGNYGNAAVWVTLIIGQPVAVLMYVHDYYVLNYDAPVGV
In words: Inhibition of DGAT1 in mouse C2C12 cells assessed as suppression of [14C]triglyceride accumulation pretreated for 20 mins before [14C]oleic acid challenge measured after 20 mins by TLC analysis. Type of series: cell-based. A digest of the protocol:
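C2C12 cell suspension (10⁶ cells/mL final) was preincubated with serial compound dilutions at 37 °C for 20 min. [¹⁴C]-oleic acid substrate was then added with 0.001% fatty-acid-free BSA, 0.2% ethanol and 0.1% DMSO final. After 20 min at 37 °C, reactions were stopped with chloroform/methanol (1:2). Chloroform-phase lipids were separated by TLC (hexane/ether/ethyl acetate/acetic acid 255:30:15:0.6).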

Series [3] in a line: Metabolic stability in mouse liver microsomes at 1 umol/L after 20 mins by HPLC assessed per mg of protein. Type of series: ADME, Microsome. As to conditions: read-out: Stability. A digest of the protocol: (§1)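 Hepatic microsomes (0.2 mg/mL protein) were incubated at 37 °C for 0 and 20 min with an NADPH-generating system added at 10% of reaction volume. The system held 50 mmol/L MgCl₂, 50 mmol/L glucose-6-phosphate, 5 mmol/L β-NADP⁺ and 15 unit/mL G6PDH. Reactions were stopped with an equal volume of acetonitrile, run in duplicate. Parent disappearance was measured by HPLC-UV and expressed as %/min/mg.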

Series [4] can be described thus: Metabolic stability in rat liver microsomes at 1 umol/L after 20 mins by HPLC assessed per mg of protein. The class given is ADME, Microsome. As to conditions: read-out: Stability. In short, it runs like this: as §1
On the technique in general: Liver microsomes are vesicles of endoplasmic reticulum, rich in cytochrome P450 enzymes.

A short description of series [5]: Metabolic stability in human liver microsomes at 1 umol/L after 20 mins by HPLC assessed per mg of protein. Type of series: ADME, Microsome. As to conditions: read-out: Stability. In short, it runs like this:
as §1

Series [6] in a line: Solubility at pH 6.8. The class given is physicochemical. The settings on record: buffer.
In series [7] the test system is Mus musculus. In words: Toxicity in C57BL/6 mouse assessed as effect on total food intake at 3 mg/kg, po BID for 4 weeks. The class given is organism-based. More on the design: dose 3 mg/kg, route oral. The settings on record: in vivo, 672 h. A digest of the protocol: (§2)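 C57BL/6 mice fed a high-fat diet were dosed orally b.i.d. at 3 mg/kg as a 0.5% MC suspension for four weeks. Endpoints were body weight gain, total food intake, and mesenteric, perirenal and subcutaneous white adipose tissue weights.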

The test system of series [8] is Mus musculus. In words: Antiobesity activity in C57BL/6 mouse assessed as reduction in body weight gain at 3 mg/kg, po BID for 4 weeks. The class given is functional. The arrangement: scale not given: the % may be the effect or the level left. A digest of the protocol: as §2
For series [9], the system named is Mus musculus. In words: Antiobesity activity in C57BL/6 mouse assessed as reduction in subcutaneous white adipose tissue weight at 3 mg/kg, po BID for 4 weeks. The class given is functional. More on the design: scale not given: the % may be the effect or the level left. A digest of the protocol: as §2
The test system of series [10] is Mus musculus. As to the kind of experiment: Antiobesity activity in C57BL/6 mouse assessed as reduction in perirenal white adipose tissue weight at 3 mg/kg, po BID for 4 weeks. Type of series: functional. The arrangement: scale not given: the % may be the effect or the level left. In short, it runs like this: as §2
The test system of series [11] is Mus musculus. As to the kind of experiment: Antiobesity activity in C57BL/6 mouse assessed as reduction in mesenteric white adipose tissue weight at 3 mg/kg, po BID for 4 weeks. The class given is functional. The arrangement: scale not given: the % may be the effect or the level left. A digest of the protocol:
as §2

Structures are written as SMILES. ≈ marks a conversion by molar mass, not a printed value.

`CCOc1ccc(C(=O)N[C@H](CO)CNC(=O)c2cn(-c3ccccc3)nc2C(F)(F)F)cc1` showed an IC50 in [1] greater than 10000 nM.
Still for that read-out and setting: the value for `CCOc1ccc(C(=O)NC[C@H](CO)NC(=O)c2cn(-c3ccccc3)nc2C(F)(F)F)cc1` was greater than 10000 nM.
For the compound `CCOc1ccc(C(=O)NCCNC(=O)c2cn(-c3ccccc3)nc2C(F)(F)F)cn1`, the IC50 in series [2] is 87 nM. Further, the results for the remaining at 20 min, 1 µM in series [3], in [4] and in series [5] were 2.5%, 3.4% and 5.1%, respectively.
`O=C(NCCNC(=O)c1cn(-c2ccccc2)nc1C(F)(F)F)c1ccc(Cl)nc1`: in series [2], the IC50 was found to be 370 nM. Moreover, the values for the remaining at 20 min, 1 µM in [3], in [4] and in series [5] were 0%, 1.1% and 2.2%, respectively.
In the case of `CCOc1ccc(C(=O)NCCNC(=O)c2nc(-c3ccccc3)c(Cc3ccccc3)s2)cc1`, in [6], the solubility was less than 0.05 µg/mL. Also, the remaining at 20 min, 1 µM in series [3] was determined as 17%; in series [4], 14%; in series [5] it was 10%.
Turning to `O=C(NCCNC(=O)c1cn(-c2ccccc2)nc1C(F)(F)F)c1ccc(Cl)cn1`, the IC50 in series [2] stood at 1200 nM. Moreover, the remaining at 20 min, 1 µM in [3] was 1.8%; in series [4] it was 2.6%; in [5] it was 4.8%.
For `O=C(NCCNC(=O)c1cn(-c2ccccc2)nc1C(F)(F)F)c1ccc(-n2cccn2)cc1`, in that order: 400 nM, 3.5%, 6.5% and 5.9%.
For `CCOc1ccc(C(=O)NCCNC(=O)c2nn(-c3ccccc3)cc2C)cc1`, in that order: 1200 nM, 14%, 12% and 12%.
For `CCOc1ccc(C(=O)NCCNC(=O)c2cn(-c3ccc(Cl)cc3)nc2C(F)(F)F)cc1`, in that order: 1500 nM, 3.4%, 7.2% and 4.5%.
In the case of `CCOc1cccc(C(=O)NCCNC(=O)c2cn(-c3ccccc3)nc2C(F)(F)F)c1`, the IC50 in series [2] turned out to be 5100 nM. Further, the remaining at 20 min, 1 µM in [3] was 19%; in series [4] it was 8.3%; in [5], 14%.
For `CCOc1ccc(C(=O)NCCNC(=O)c2cn(-c3cccc(OCC)c3)nc2C(F)(F)F)cc1`, in that order: 600 nM, 6.5%, 7.1% and 7.4%.
As to `CCOc1ccc(C(=O)NCCNC(=O)c2cn(-c3ccccc3)nc2C(F)(F)F)cc1`, the solubility in [6] was 1.1 µg/mL (≈ 2.46 µM). Moreover, the IC50 in series [2] amounted to 77 nM. Further, the remaining at 20 min, 1 µM in series [3] was determined as 7%; in series [4], 6.5%; in series [5] it was 9%.
Regarding `CCOc1ccc(C(=O)NCCNC(=O)c2cn(-c3ccc(OCC)cc3)nc2C(F)(F)F)cc1`, the IC50 in series [2] stood at 380 nM. In addition, the remaining at 20 min, 1 µM in series [3] came out at 14%; in series [4], 8.7%; in [5], 7.5%.
For `CCOc1ccc(C(=O)NCCNC(=O)c2cn(-c3ccccc3O)nc2C(F)(F)F)cc1`, in that order: 610 nM, 0.5%, 18% and 5.7%.
For `CCOc1ccc(C(=O)NC[C@@H](CO)NC(=O)c2cn(-c3ccccc3)nc2C(F)(F)F)cc1`, the IC50 in series [1] is greater than 10000 nM.
As for `CCOc1ccc(C(=O)NCCNC(=O)c2cn(-c3ccccc3)nc2C)cc1`, the 50% inhibitory concentration (IC50) in series [2] came out at 260 nM. Besides, the remaining at 20 min, 1 µM was 2.5% in series [3], 5.8% in series [4] and 5% in series [5].
Regarding `CCOc1cc(C)c(C(=O)CCC(=O)Nc2nc(-c3ccccc3)c(Cc3ccccc3)s2)cc1OCC`, the concentration in solution in series [6] (solubility) was 0.08 µg/mL (≈ 0.151 µM). The remaining at 20 min, 1 µM in series [3] is 16%; in series [4] it was 11%; in series [5] it was 13%.
`O=C(NCCNC(=O)c1cn(-c2ccccc2)nc1C(F)(F)F)c1ccc(OCC(F)(F)F)nc1`: the Activity result in the series with Mus musculus [7] is recorded as “Non-toxic”; in the series on Mus musculus [8], -75%; with Mus musculus [9], -2.8%; in the series with Mus musculus [10], -12%; in the series with Mus musculus [11] it was -25%. Moreover, in series [2], the IC50 turned out to be 44 nM. For the same compound, the remaining at 20 min, 1 µM was determined as 0% in series [3], 0.4% in series [4] and 2.1% in series [5].
As for `CCOc1ccc(C(=O)NCCNC(=O)c2cn(-c3ccccn3)nc2C(F)(F)F)cc1`, the IC50 in [2] is 91 nM. The remaining at 20 min, 1 µM in series [3] was 7%; in [4], 10%; in series [5], 14%.
With `CCOc1ccc(C(=O)NCCNC(=O)c2cn(-c3cccnc3)nc2C(F)(F)F)cc1`, the IC50 in series [2] was 3400 nM.
Consider `CCOc1ccc(C(=O)NCCNC(=O)c2cn(C3CCCCC3)nc2C(F)(F)F)cc1`, for which, in series [2], the IC50 was found to be 650 nM. In addition, the results for the remaining at 20 min, 1 µM in series [3], in [4] and in series [5] were 7.8%, 11% and 8.7%, respectively.
In the case of `CCOc1ccc(C(=O)NCCNC(=O)c2cn(-c3ccncc3)nc2C(F)(F)F)cc1`, in [2], the IC50 was greater than 10000 nM.
`CCOc1ccc(C(=O)N[C@@H](CO)CNC(=O)c2cn(-c3ccccc3)nc2C(F)(F)F)cc1` registered an IC50 in series [1] greater than 10000 nM.
In the case of `CCOc1ccc(C(=O)NCCNC(=O)c2cn(Cc3ccccc3)nc2C(F)(F)F)cc1`, the remaining at 20 min, 1 µM in [3] worked out at 7.5%; in series [4] it was 18%; in [5] it was 5.5%.
